The test system of assay [1] is HepG2. Kind of assay: Cytotoxicity in human HepG2 cells assessed as reduction in cell viability incubated for 48 hrs by MTT assay. It is filed as functional, cell-based. As to conditions: HepG2, 48 h. Put shortly:
(§1)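 HepG2 and HL60 (ATCC) grown in DMEM with 10% FBS, 2 mM L-glutamine, penicillin/streptomycin, amphotericin B at 37 °C, 5% CO2. Samples dissolved in DMSO, diluted thousandfold in assay. Cells seeded in serum-free medium, treated with serial concentrations 48 h; MTT 4 h, formazan dissolved in acidified isopropanol, A570. Triplicates averaged; viability relative to untreated/vehicle control.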

In the next assay the test system is HL-60. In words: Cytotoxicity in human HL60 cells assessed as reduction in cell viability incubated for 48 hrs by MTT assay. As to conditions: HL-60, 48 h. The format is functional, cell-based. Summed up:
as §1
(Tetrazolium assays rely on reduction of a dye to a coloured formazan, in cell work by metabolically active cells.)

The test system of assay [2] is HepG2. Kind of assay: Inhibition of beta tubulin polymerisation in human HepG2 cells incubated for 2 hrs using TMB substrate by ELISA relative to untreated control. It is filed as cell-based. Details: concentration or dose not given beside the values. Conditions: dose or concentration not given here.
A short description of assay [3]: Inhibition of beta tubulin polymerisation in human HepG2 cells incubated for 2 hrs using TMB substrate by ELISA. The format is cell-based. As to conditions: HepG2, 2 h.

The structures appear in SMILES notation.

A word on the IC50: it is the midpoint of a concentration-inhibition curve. As a reminder, the inhibition is the share of the control response that was lost under treatment.

For `COc1ccc(/C=C\c2cc(OC)c(OC)c(OC)c2)cc1O` [COMBRETASTATIN A4], the figures for the IC50 (in the assay with HepG2 [1]; in the assay on HL-60; in assay [3]) were 2.41 µM, 0.56 µM and 2.4 µM, respectively. In the assay on HepG2 [2], this compound showed an inhibition of 72.3%.

Regarding `CCOc1ccc(NC(=O)c2nc(-c3cc(OC)c(OC)c(OC)c3)n(-c3ccc(OCC)cc3)n2)cc1`, the IC50 came out at 29.8 µM in the assay on HepG2 [1] and 6 µM in the assay with HL-60.

Regarding `CCOc1ccc(-n2nc(C(=O)Nc3ccc(OC)c(OC)c3)nc2-c2cc(OC)c(OC)c(OC)c2)cc1`, the values for the IC50 in the assay with HepG2 [1] and with HL-60 were 32.8 µM and 4.3 µM, respectively.

With `COc1cccc(NC(=O)c2nc(-c3cc(OC)c(OC)c(OC)c3)n(-c3cccc(OC)c3)n2)c1`, the IC50 with HepG2 [1] and in the assay with HL-60 was 15.3 µM each time.

Take `COc1cccc(-n2nc(C(=O)Nc3ccccc3OC)nc2-c2cc(OC)c(OC)c(OC)c2)c1`: the IC50 in the assay on HepG2 [1] and in the assay on HL-60 was 29.9 µM each time.

In the case of `COc1cccc(-n2nc(C(=O)Nc3ccc(F)c(F)c3)nc2-c2cc(OC)c(OC)c(OC)c2)c1`, the IC50 was 11 µM in the assay with HepG2 [1] and 31.3 µM in the assay with HL-60.

In the case of `COc1cccc(-n2nc(C(=O)Nc3ccc(F)c(F)c3F)nc2-c2cc(OC)c(OC)c(OC)c2)c1`, the IC50 in the assay on HepG2 [1] turned out to be 16.3 µM; with HL-60, 27.2 µM.

For the compound `CCOc1ccc(NC(=O)c2nc(-c3cc(OC)c(OC)c(OC)c3)n(-c3cccc(OC)c3)n2)cc1`, the IC50 with HepG2 [1] worked out at 8.75 µM; with HL-60, 14.5 µM.

As to `COc1cccc(-n2nc(C(=O)Nc3cc(OC)c(OC)c(OC)c3)nc2-c2cc(OC)c(OC)c(OC)c2)c1`, the IC50 in the assay with HepG2 [1] was 8.51 µM; with HL-60, 6.02 µM.

On to `COc1cccc(-n2nc(C(=O)Nc3cc(F)cc(F)c3)nc2-c2cc(OC)c(OC)c(OC)c2)c1`, for which the IC50 in the assay with HepG2 [1] was 1.38 µM; in the assay on HL-60, 54.2 µM; in assay [3], 1.3 µM. Also, the inhibition in the assay on HepG2 [2] amounted to 65.2%.

In the case of `COc1cccc(CNC(=O)c2nc(-c3cc(OC)c(OC)c(OC)c3)n(-c3cccc(OC)c3)n2)c1`, the IC50 in the assay on HepG2 [1] is 0.9 µM; with HL-60, more than 100 µM.

Regarding `COc1cccc(-n2nc(C(=O)Nc3ccc(OC)c(OC)c3)nc2-c2cc(OC)c(OC)c(OC)c2)c1`, the IC50 worked out at 32.5 µM in the assay on HepG2 [1] and 14.2 µM with HL-60.

The values are drawn from ChEMBL document CHEMBL4138126, “Synthesis, antiproliferative, anti-tubulin activity, and docking study of new 1,2,4-triazoles as potential combretastatin analogues” (Eur J Med Chem, 2017).
